Screening results deposited in PubChem by Broad Institute.
This is a sample that favours compounds with a hit; in the whole collection about 3% have one here.
NSD2 HMT inh: blocks human histone methyltransferase NSD2. hit rate 0.54% among 310,000. AID 743445. inhibition, % at 12.5 µM. O96028. NSD2 peptide methylation, AlphaScreen, 120 min; in the data active means inhibition above about 50%
CASP6 VEID inh: blocks human caspase-6 cleavage activity | AID 686996 | inhibition, % at 12.5 µM | purified caspase-6, Z-VEID-R110 cleavage fluorescence | hit rate 0.53% among 350,000 | P55212;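 active means mean inhibition across replicates at least about 35%, with every replicate also reaching that limit, limit read from the data; inconclusive means only one of the two criteria met; inactive means neither criterion met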;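 further: 0% = median of neutral control wells and 100% = no fluorescence left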
Target sequence (P55212 24-179 limits assumed): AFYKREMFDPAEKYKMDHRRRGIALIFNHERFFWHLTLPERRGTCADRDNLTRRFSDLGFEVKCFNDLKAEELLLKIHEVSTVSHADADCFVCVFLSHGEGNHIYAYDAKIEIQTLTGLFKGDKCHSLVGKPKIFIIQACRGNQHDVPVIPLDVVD
Target sequence (P55212 194-293 limits assumed): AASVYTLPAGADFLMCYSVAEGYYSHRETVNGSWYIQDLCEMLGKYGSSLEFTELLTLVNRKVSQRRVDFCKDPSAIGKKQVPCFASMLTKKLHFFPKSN
Xi reactivation: activators of X-chromosome reactivation in mouse fibroblasts | activation, % at 7.58 µM | hit rate 0.055% among 360,000 | AID 743238 | XiGFP mouse fibroblasts, % GFP-positive cells imaging, 3 d; cells co-treated with 5-aza-dC sensitizer; scaled so ellipticine positive control = 100%;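 active means mean normalized replicate activation at least 10% and every replicate at or above 10%; inconclusive means only one of the two criteria met; inactive means mean below 10% and not all replicates reach 10%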;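 further: 0% = median of on-plate neutral control wells and 100% = ellipticine 6 µM median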
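material = 68-5-11 XiGFP fibroblast line | medium = DMEM plus 5-aza-dC sensitizer | schedule = 3 days compound exposure | benchmarks = positive control ellipticine, 6 µM final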
Wnt bcat act: activates Wnt/beta-catenin signaling in a reporter cell assay; activator, plate reader; activation, % at 9.35 µM; hit rate 1.2% among 300,000; AID 743398; in the data active means activation above about 30%, passing the limit was not always enough; inconclusive means no clear call, values can overlap the other calls;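 further: 0% = neutral control wells and 100% = positive control wells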
MITF TRPM1 HTS: activators of MITF-driven TRPM1 promoter activity in SK-MEL-5 cells; activation, % at 12.5 µM; SK-MEL-5 TRPM1-promoter luciferase, 24 h; % of positive control, neutral wells = 0; hit rate 0.75% among 300,000;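 active means mean activation of at least 80% with every replicate also reaching 80%; inconclusive means mean reaches 80% but some replicate falls short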;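 further: 0% = neutral control wells and 100% = parthenolide positive control wells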
esBAF inh: SWI/SNF esBAF complex inhibition; mouse ES cells, Bmi1-luciferase knock-in reporter, 24 h; 100% = twice the neutral-well signal; reporter increase, % at 12.5 µM; hit rate 2% among 350,000; in the data active means activation above about 40%; inconclusive means no clear call, values can overlap the other calls;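 further: 0% = median of the plate's neutral control wells and 100% = double that signal; a rise in the Bmi1 reporter signal indicates esBAF inhibition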
* hit, by the source's call; ? = inconclusive; / = no result given.

SMILES	NSD2 HMT inh	CASP6 VEID inh	Xi reactivation	Wnt bcat act	MITF TRPM1 HTS	esBAF inh
CCCCn1cnc2c(sc3nc4c(cc32)CSC(C)(C)C4)c1=O	-1	/	0	28	44	47*
Cc1cc(/C(N)=N/OC(=O)c2ccc(Cl)cc2)no1	-1	3	2	0	/	45
COc1ccccc1/C=C/C(=O)Oc1cccc2cccnc12	-5	3	0	62*	14	/
COc1cc(/C=C2/C(=O)CNC2=O)ccc1O	0	/	0	2	0	/
CCCN(C)C[C@H]1OCCCC[C@@H](C)Oc2ccc(NS(=O)(=O)c3cccs3)cc2C(=O)N([C@H](C)CO)C[C@@H]1C	/	-2	-1	/	/	/
O=C(NNC(=S)Nc1ccccc1Cl)c1ccccc1Br	0	0	0	26	60	66*
Cc1ccc(Cl)c(N/C=C/C(=O)c2ccccc2)c1	-1	2	0	11	/	9
COCCN(C(=O)c1ccc2c(c1)C(=O)N(c1ccccc1Cl)C2=O)c1c(N)n(CC(C)C)c(=O)[nH]c1=O	-2	-2	142*	3	1	-2
O=C(OCC(=O)N1CCc2ccccc2C1)c1cccs1	-2	1	0	0	16	/
O=C(CSc1nnc(-c2ccncc2)o1)Nc1cccc(F)c1	-2	1	0	23	63	56*
COCCCNC(=O)Cc1ccc(S(=O)(=O)N2CCOCC2)s1	-1	0	0	55*	-2	1
O=C(c1cccc2ccccc12)N1CCCCC1	16	14	0	0	-4	3
COc1ccc(N(C)S(=O)(=O)c2ccc(C)cc2)c([N+](=O)[O-])c1	0	2	0	-2	-8	/
CCCNC(=O)C1CCN(S(=O)(=O)c2ccc3nc4c(c(C(=O)O)c3c2)CCCCC4)CC1	/	2	0	-2	-5	-1
NC(=O)c1ccc(NC(=O)C#Cc2ccccc2)cc1	-3	1	0	41*	-9	32
CCOC(=O)c1cc(=O)n2c(nc3ccccc32)[nH]1	/	-2	0	16	28	55*
Cc1ccc(NCC(=O)N/N=C/c2cc3ccccc3nc2Cl)cc1	/	/	/	/	/	61*
O=C(CSc1nncs1)NC(=O)Nc1ccc2c(c1)OCCO2	-3	-2	0	37*	57	26
COc1ccc(-c2ccc3c(c2)[C@@H]2[C@@H](CCN2C(=O)CN2CCOCC2)[C@@H](CO)N3)cc1	/	1	0	/	/	49*
O=C(NN1C(=O)CSC1=S)C(=O)NN1C(=O)CSC1=S	-340	51*	0	-4	-12	2
NC(=O)c1ccccc1N/C=C/C(=O)c1ccccc1	2	1	/	48*	/	-13
Cc1ccccc1N=Nc1ccc(O)c2ncccc12	-1	-2	2	-2	-76	/
CSc1nsc(SCC(=O)N2CCCCC2)n1	-4	1	0	14	52	51*
COc1ccc2c3c(n(C)c2c1)[C@H](CO)NCC31CCN(S(=O)(=O)c2cccc(F)c2)CC1	/	/	0	/	/	/
CSc1ccccc1OCc1cc(C(=O)N2CCc3c(Cl)cccc3C2)no1	-5	64*	0	0	-10	-1
SMILES	NSD2 HMT inh	CASP6 VEID inh	Xi reactivation	Wnt bcat act	MITF TRPM1 HTS	esBAF inh
O=C1N[C@@H](c2ccccc2)COCc2cn(nn2)CC[C@@H]1Cc1ccc(-c2ccccc2)cc1	/	/	0	/	/	/
Cc1nn(-c2ccccc2)c2sc(C(=O)N3CCN(Cc4ccccc4)CC3)cc12	-1	/	/	/	/	/
CO[C@H]1CN(C)C(=O)c2cc(NC(=O)CC(F)(F)F)ccc2OC[C@H](C)N(C(=O)C2CCOCC2)C[C@@H]1C	/	2	0	/	/	/
O=C(Nc1ccccc1)c1ccc(F)cc1F	/	-1	1	10	63	37
C=CCS/C(N)=N\N=C\c1c(O)ccc2ccccc12	0	0	0	99*	58	?
O=C1C=CC(=O)c2c(O)c(CO)c(CO)c(O)c21	/	99*	0	9	/	/
CCOC(=O)CC(=O)CSc1nc2c(cc1C#N)CCCCC2	2	/	/	/	/	52*
Cc1ccc(NC(=O)COc2ccc3oc4c(c3c2)CCCC4)nc1	-1	/	/	0	-3	-3
COc1ccc(-c2cc(C(=O)NCc3cccnc3)no2)cc1	2	/	/	/	17	25
N#C/C(=C/c1ccc(Br)o1)C(N)=O	-2	/	/	/	-12	1
C/C=C/c1cnc2c(c1)C(=O)N([C@H](C)CO)C[C@H](C)[C@H](CN(C)C(=O)Nc1c(C)noc1C)O2	/	/	0	/	/	8
O=C(Cc1ccccc1[N+](=O)[O-])NCc1ccc(Cl)cc1Cl	-1	/	0	17	94*	/
C[C@@H]1CN([C@H](C)CO)C(=O)c2cc(NC(=O)C3CCCCC3)ccc2O[C@@H](C)CCCCO[C@@H]1CN(C)S(C)(=O)=O	/	/	-1	/	/	-4
CCc1ccc(NC(=O)C(=S)NC2CCCCC2)cc1	-8	1	0	-4	119*	30
O=C(c1scc2c1CCCC2)N1CCCCC1	-7	/	/	0	3	2
Cc1cccc(CC(C)NC(=O)c2cc(COc3ccc(F)cc3F)on2)n1 (stereo not drawn)	3	-1	0	8	15	42*
Cc1cc(C)cc(-n2c(C)cc(C(=O)CSc3nnnn3C)c2C)c1	4	/	/	/	16	26
COc1ccc(-c2nc3c4ccccc4ccn3c2Cc2cccc(F)c2)cc1OC	/	-2	0	3	/	41*
CCOc1ccc(-c2noc(-c3csc([C@@H]4C[C@H](O)[C@@H](CO)O4)n3)n2)cc1	0	1	0	-1	/	81*
CC(C)CN1CCC(=O)N(CCSc2ccccc2)CC1	/	-4	0	42*	73	7
C[C@H](CO)N1C[C@H](C)[C@H](CN(C)Cc2ccncc2)OCCCC[C@H](C)Oc2ccc(NC(=O)Nc3ccc4c(c3)OCO4)cc2C1=O	/	-2	0	/	/	73*
O=C(Nc1ccccc1F)C(=O)Nc1cccc2ccccc12	-3	1	0	11	/	62*
O=C(Nc1nc2ccccc2[nH]1)c1cccc(F)c1	/	-3	0	31*	2	-15
C[C@H]1COCn2nncc2CC[C@H](Cc2ccccc2)C(=O)N1	/	/	0	/	/	/
C[C@H]1CN([C@@H](C)CO)C(=O)Cc2cc(NC(=O)NC3CCCCC3)ccc2O[C@H]1CN(C)Cc1ccc(-c2ccccc2)cc1	/	42*	0	/	/	-3
COc1ccccc1CNc1ncnc2c1cnn2-c1ccccc1	/	-1	0	11	43	71*
COc1ccc(-c2cc(-c3ccc(OC)c(OC)c3)n[nH]2)c(O)c1	0	/	/	/	/	/
